Assays:
[1] = test system: ACHN; experiment: Antiproliferative activity against human ACHN cells after 96 hrs by MTT assay; format: functional, cell-based
Summary of the method: (§1)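 Solid-tumor cells in their specific media with 10% FCS were seeded at 5 × 10⁴ cells/mL and left to adhere 16 h. Serially diluted compound was then added (DMSO solution at 200 µM, diluted in medium). MTT viability was read 4 days later. IC50 came from linear regression against untreated controls, which grew at least three rounds, as the mean of three independent determinations.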

[2] = test system: MCF7; experiment: Antiproliferative activity against human MCF7 cells after 96 hrs by MTT assay; format: functional, cell-based; conditions: MCF7, 96 h; summary of the method: as §1
[3] = test system: CCRF-SB; experiment: Antiproliferative activity against human CCRF-SB cells after 96 hrs by MTT assay; format: functional, cell-based
Summary of the method: (§2)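 Exponentially growing cells in RPMI 1640 with 10% FCS were resuspended at 1 × 10⁵ cells/mL in RPMI containing serial dilutions of compound (DMSO solution at 200 µM, diluted in medium). After 96 h at 37 °C, viability was read by MTT. Growth was taken as % of untreated controls, which grew at least three rounds. IC50 came from linear regression, as the mean of three independent determinations.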

[4] = test system: HT-29; experiment: Antiproliferative activity against human HT-29 cells after 96 hrs by MTT assay; format: functional, cell-based; summary of the method: as §1
[5] = test system: SF-268; experiment: Antiproliferative activity against human SF-268 cells after 96 hrs by MTT assay; format: functional, cell-based; conditions: SF-268, 96 h; summary of the method: as §1
[6] = test system: MT4; experiment: Antiproliferative activity against human MT4 cells after 96 hrs by MTT assay; format: functional, cell-based; summary of the method: as §2
[7] = test system: CCRF-CEM; experiment: Antiproliferative activity against human CCRF-CEM cells after 96 hrs by MTT assay; format: functional, cell-based; summary of the method: as §2
[8] = test system: HeLa; experiment: Antiproliferative activity against human HeLa cells after 96 hrs by MTT assay; format: functional, cell-based; summary of the method: as §1
[9] = test system: XF498; experiment: Antiproliferative activity against human XF498 cells after 96 hrs by MTT assay; format: functional, cell-based; conditions: XF498, 96 h; summary of the method: as §1
[10] = biological target: DNA topoisomerase 2-alpha (Homo sapiens) (UniProt P11388); experiment: Inhibition of DNA topoisomerase 2-mediated negatively supercoiled pBR322 relaxation
Sequence of DNA topoisomerase 2-alpha (Homo sapiens) (P11388 whole entry): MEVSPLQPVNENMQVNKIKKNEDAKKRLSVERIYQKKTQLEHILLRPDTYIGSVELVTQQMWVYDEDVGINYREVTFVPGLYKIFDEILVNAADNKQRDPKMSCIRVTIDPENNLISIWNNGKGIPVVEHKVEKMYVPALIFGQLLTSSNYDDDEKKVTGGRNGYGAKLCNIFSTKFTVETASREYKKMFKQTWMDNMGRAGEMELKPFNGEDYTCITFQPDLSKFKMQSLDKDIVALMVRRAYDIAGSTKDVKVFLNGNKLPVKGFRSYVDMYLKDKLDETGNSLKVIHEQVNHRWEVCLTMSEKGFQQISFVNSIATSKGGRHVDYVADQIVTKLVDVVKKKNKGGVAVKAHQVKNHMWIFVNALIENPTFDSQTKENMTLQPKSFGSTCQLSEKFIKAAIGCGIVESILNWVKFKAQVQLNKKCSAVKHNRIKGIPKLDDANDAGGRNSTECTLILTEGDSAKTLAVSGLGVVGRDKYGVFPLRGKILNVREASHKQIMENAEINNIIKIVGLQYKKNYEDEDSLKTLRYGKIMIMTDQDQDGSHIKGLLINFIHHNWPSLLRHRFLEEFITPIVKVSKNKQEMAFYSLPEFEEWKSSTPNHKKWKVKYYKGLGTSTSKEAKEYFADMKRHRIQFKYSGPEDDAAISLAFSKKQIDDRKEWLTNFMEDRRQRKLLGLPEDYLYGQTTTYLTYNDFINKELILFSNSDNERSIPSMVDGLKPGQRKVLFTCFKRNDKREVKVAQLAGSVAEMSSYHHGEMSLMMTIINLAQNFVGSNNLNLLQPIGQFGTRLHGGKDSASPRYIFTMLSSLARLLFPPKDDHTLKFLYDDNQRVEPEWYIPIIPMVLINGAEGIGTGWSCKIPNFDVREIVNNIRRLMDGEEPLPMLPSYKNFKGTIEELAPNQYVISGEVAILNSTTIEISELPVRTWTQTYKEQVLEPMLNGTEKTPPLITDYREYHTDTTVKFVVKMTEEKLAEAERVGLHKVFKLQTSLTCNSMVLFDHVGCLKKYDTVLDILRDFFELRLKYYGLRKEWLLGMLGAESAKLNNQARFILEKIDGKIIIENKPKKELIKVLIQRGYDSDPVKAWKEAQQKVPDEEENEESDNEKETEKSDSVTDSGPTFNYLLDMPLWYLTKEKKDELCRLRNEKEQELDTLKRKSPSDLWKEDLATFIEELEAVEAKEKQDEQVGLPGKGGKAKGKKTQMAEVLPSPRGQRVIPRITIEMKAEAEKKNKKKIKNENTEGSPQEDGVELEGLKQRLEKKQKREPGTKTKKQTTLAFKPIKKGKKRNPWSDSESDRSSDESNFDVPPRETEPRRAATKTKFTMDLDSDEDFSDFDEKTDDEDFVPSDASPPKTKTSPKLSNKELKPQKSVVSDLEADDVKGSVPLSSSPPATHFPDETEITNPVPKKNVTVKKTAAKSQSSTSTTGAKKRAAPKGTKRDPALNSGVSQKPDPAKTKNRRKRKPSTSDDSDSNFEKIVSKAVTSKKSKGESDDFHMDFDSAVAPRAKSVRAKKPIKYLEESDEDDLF

[11] = test system: MRC5; experiment: Antiproliferative activity against human MRC5 cells after 96 hrs by MTT assay; format: cell-based; conditions: MRC5, 96 h; summary of the method: as §2

Row | Structure (SMILES) | IC50 [1] [nM] | IC50 [2] [nM] | IC50 [3] [nM] | IC50 ([4]; Homo sapiens, HT-29, 96 h) [nM] | IC50 [7] [nM] | IC50 [8] [nM] | Activity [10] | IC50 ([4]; ht-29) [nM] | IC50 [5] [nM] | IC50 ([6]; Homo sapiens, MT4, 96 h) [nM] | IC50 [9] [nM] | IC50 [11] [nM] | IC50 ([6]; mt4) [nM]
1 | Cc1ccc(N2NC(=O)NC3(CSC4=C3C(=O)c3ncccc3C4=O)C2=O)cc1 (racemic) | 500 | 410 | 37 | 200 | 70 | 210 |  |  | 2100 | 100 | 3800 |  | 
2 | O=C1NN(c2ccc([N+](=O)[O-])cc2)C(=O)C2(CSC3=C2C(=O)c2ncccc2C3=O)N1 (racemic) | 650 | 550 | 2 | 1010 | 2 | 610 |  |  | 3550 | 5 | 4800 |  | 
3 | O=C1NN(c2ccccc2)C(=O)C2(CSC3=C2C(=O)c2ncccc2C3=O)N1 (racemic) | 940 | 150 | 39 | 550 | 90 | 210 |  |  | 2200 | 150 | 4550 |  | 
4 | O=C1C2=C(C(=O)c3ncccc31)C1(CS2)NC(=O)N(c2ccc([N+](=O)[O-])cc2)C1=O (racemic) | 100 | 350 | 2 | 250 | 1 | 100 |  |  | 1520 | 8 | 1030 |  | 
5 | O=C1NNC(=O)C2(CSC3=C2C(=O)c2ncccc2C3=O)N1 (racemic) | 1050 | 1250 | 48 |  | 450 | 980 |  |  | 4820 |  | 5000 |  | 
6 | O=C1NC(=O)C2(CSC3=C2C(=O)c2ncccc2C3=O)N1 (single isomer, unassigned; (+)) |  |  |  | 190 |  |  |  |  |  | 130 |  |  | 
7 | O=C1NNC(=O)C2(CSC3=C2C(=O)c2ncccc2C3=O)N1 (single isomer, unassigned; (-)) |  |  |  |  |  |  |  | 1600 |  |  |  |  | 500
8 | O=C1NNC(=O)C2(CSC3=C2C(=O)c2ncccc2C3=O)N1 (stereo in doubt; (+)-3) |  |  |  | 1580 |  |  |  |  |  | 550 |  |  | 
9 | O=C1NC(=O)C2(CSC3=C2C(=O)c2ncccc2C3=O)N1 (stereo in doubt; (-)-2) |  |  |  |  |  |  |  | 180 |  |  |  |  | 120
10 | COc1cc([C@@H]2c3cc4c(cc3[C@@H](O[C@@H]3O[C@@H]5CO[C@@H](C)O[C@H]5[C@H](O)[C@H]3O)[C@H]3COC(=O)[C@H]23)OCO4)cc(OC)c1O [ETOPOSIDE] | 2150 | 1000 | 100 | 2500 | 1200 | 3000 |  |  | 3250 | 1250 | 3450 | 3900 | 

Second part, led by results:

Row | IC50 [1] [nM] | IC50 [2] [nM] | IC50 [3] [nM] | IC50 ([4]; Homo sapiens, HT-29, 96 h) [nM] | IC50 [7] [nM] | IC50 [8] [nM] | Activity [10] | IC50 ([4]; ht-29) [nM] | Structure (SMILES) | IC50 [5] [nM] | IC50 ([6]; Homo sapiens, MT4, 96 h) [nM] | IC50 [9] [nM] | IC50 [11] [nM] | IC50 ([6]; mt4) [nM]
11 | 50 | 70 | 190 | 50 | 150 | 90 |  |  | CCCCc1ccc(N2C(=O)NC3(CSC4=C3C(=O)c3ncccc3C4=O)C2=O)cc1 (racemic) | 400 | 200 | 950 |  | 
12 | 150 | 130 | 200 | 150 | 200 | 100 |  |  | CC(C)(C)c1ccc(N2C(=O)NC3(CSC4=C3C(=O)c3ncccc3C4=O)C2=O)cc1 (racemic) | 500 | 200 | 850 |  | 
13 | 360 | 110 | 51 | 220 | 50 | 150 |  |  | O=C1NN(c2ccc(Cl)cc2)C(=O)C2(CSC3=C2C(=O)c2ncccc2C3=O)N1 (racemic) | 2000 | 150 | 2500 |  | 
14 | 4 | 4 | 10 | 2 | 10 | 2 | Dose-dependent effect |  | O=C1C2=C(C(=O)c3ncccc31)C1(CS2)NC(=O)N(c2ccc(Cl)cc2)C1=O (racemic) | 580 | 10 | 590 | 800 | 
15 | 20 | 30 | 9 | 50 | 20 | 50 |  |  | CCN(CC)c1ccc(N2C(=O)NC3(CSC4=C3C(=O)c3ncccc3C4=O)C2=O)cc1 (racemic) | 960 | 8 | 730 |  | 
16 | 140 | 750 | 650 | 750 | 600 | 200 |  |  | O=C1C2=C(C(=O)c3ncccc31)C1(CS2)NC(=O)N(c2ccc(N3CCOCC3)cc2)C1=O (racemic) | 1980 | 800 | 1700 |  | 
17 | 12 | 2 | 20 | 1 | 20 | 2 |  |  | Cc1ccc(N2C(=O)NC3(CSC4=C3C(=O)c3ncccc3C4=O)C2=O)cc1 (racemic) | 660 | 27 | 1350 |  | 
18 | 430 | 230 | 35 | 650 | 35 | 150 |  |  | COc1ccc(N2NC(=O)NC3(CSC4=C3C(=O)c3ncccc3C4=O)C2=O)cc1 (racemic) | 2850 | 80 | 3800 |  | 
19 | 250 | 250 | 150 | 250 | 250 | 200 |  |  | CCCCCc1ccc(N2C(=O)NC3(CSC4=C3C(=O)c3ncccc3C4=O)C2=O)cc1 (racemic) | 520 | 190 | 830 |  | 
20 | 80 | 120 | 150 |  | 120 | 150 |  |  | O=C1NC(=O)C2(CSC3=C2C(=O)c2ncccc2C3=O)N1 (racemic) | 3100 |  | 3120 |  | 
21 | 80 | 10 | 1 | 2 | 2 | 10 |  |  | O=C1C2=C(C(=O)c3ncccc31)C1(CS2)NC(=O)N(c2ccncc2)C1=O (racemic) | 1100 | 3 | 1120 |  | 
22 | 5 | 50 | 10 | 1 | 10 | 5 |  |  | CCc1ccc(N2C(=O)NC3(CSC4=C3C(=O)c3ncccc3C4=O)C2=O)cc1 (racemic) | 450 | 1 | 1200 |  | 
23 | 21 | 1 | 30 | 2 | 10 | 3 |  |  | O=C1C2=C(C(=O)c3ncccc31)C1(CS2)NC(=O)N(c2ccccc2)C1=O (racemic) | 1700 | 25 | 1510 |  | 
24 | 50 | 50 | 10 | 2 | 50 | 1 |  |  | COc1ccc(N2C(=O)NC3(CSC4=C3C(=O)c3ncccc3C4=O)C2=O)cc1 (racemic) | 650 | 70 | 650 |  | 

From ChEMBL document CHEMBL1151746, “Antitumor agents 6. Synthesis, structure-activity relationships, and biological evaluation of spiro[imidazolidine-4,3'-thieno[2,3-g]quinoline]-tetraones and spiro[thieno[2,3-g]quinoline-3,5'-[1,2,4]triazinane]-tetraones with potent antiproliferative activity” (J Med Chem, 2008)
